Measured values from article PMC3349182 (British Journal of Cancer, 2012).

Tests used:
[1] = Food-effect investigation; format: in vivo, human
How it was run: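 At the MTD, patients were randomised to take the cycle 1 day 15 dose fed (after a high-fat meal) or fasted (overnight fast ⩾10 h). The day 22 dose was taken in the reverse state, with no food for 4 h after either dose. Plasma levels were measured by LC-MS/MS. The 90% CIs for log-transformed fed/fasted Cmax and AUC0-24 were derived by ANOVA; 80–125% was taken as no food effect.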

[2] = test system: patients with advanced, refractory solid tumours; assay: Phase I dose escalation: toxicity; format: in vivo, human
How it was run: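 Oral dosing was once daily in 28-day cycles, escalating by an accelerated design from 0.2 mg/day. Toxicity was graded by NCI CTC v3.0. During cycle 1, patients had weekly examination, blood pressure, full blood count, biochemistry and urinalysis, plus ECGs on days 1 and 8. DLT covered drug-related toxicity in cycle 1: grade ⩾3 toxicity, repeated grade 2 toxicity needing dose reduction, or <75% of planned dose given. The MTD was the highest dose with ≤1/6 patients having a DLT, and 12 more patients were treated at the MTD.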

[3] = 25 mg, eleven patients, high-fat meal vs overnight fast
[4] = treatment-related, 25 mg (n=24)
[5] = treatment-related, 0.2–6.4 mg (n=21)

In the case of `COc1cc2nccc(Oc3ccc(NC(=O)NC4CC4)c(Cl)c3)c2cc1C(N)=O` [E7080], the “AUC ratio fed/fasted (90% CI)” value [1, 3] is reported as 1.00 (90% CI 0.83–1.20), the “Cmax ratio fed/fasted (90% CI)” value [1, 3] is reported as 0.98 (90% CI 0.73–1.31) and the “tmax (median)” value ([1]; fasted group) is reported as 2.0 h. The “tmax (median)” value ([1]; fed group) was 5.0 h, the “Dose modifications required, % of patients” value ([2]; all doses) was 49% and the “Dose modifications required, n patients” value ([2]; all doses) was 40. For the same molecule, the “Dose reduction because of stomatitis, % of patients” value ([2]; all doses) was 2%, the “Haematological toxicities, % of patients” value ([2]; all grades, all doses) was 7% and the “Dose modifications required, % of patients” value ([2]; at the MTD of 25 mg) was 54%. The “Dose modifications required, n patients” value ([2]; at the MTD of 25 mg) was 13, the Tolerability ([2]; doses up to 25 mg per day, oral, daily continuous dosing) was “well tolerated” and the “Maximum tolerated dose (MTD)” value ([2]; oral, once-daily continuous schedule, 28-day cycles) was 25 mg. For the same molecule, the “Abdominal pain (all grades), n patients” value [2, 4] was 7, the “Anorexia (all grades), % of patients” value [2, 4] was 21% and the “Anorexia (all grades), n patients” value [2, 4] was 5. For the same molecule, the “Constipation (all grades), n patients” value [2, 4] was 8, the “Diarrhoea (all grades), n patients” value [2, 4] was 12 and the “Dry skin (all grades), % of patients” value [2, 4] was 46%. The “Dry skin (all grades), n patients” value [2, 4] was 11, the “Dysphonia (all grades), % of patients” value [2, 4] was 46% and the “Dysphonia (all grades), n patients” value [2, 4] was 11. For the same molecule, the “Fatigue (all grades), % of patients” value [2, 4] was 21%, the “Fatigue (all grades), n patients” value [2, 4] was 5 and the “Headache (all grades), n patients” value [2, 4] was 7. The “Hypertension (all grades), n patients” value [2, 4] was 15, the “Hypertension Grade 1, % of patients” value [2, 4] was 4% and the “Hypertension Grade 1, n patients” value [2, 4] was 1. For the same molecule, the “Hypertension Grade 2, % of patients” value [2, 4] was 46%, the “Hypertension Grade 2, n patients” value [2, 4] was 11 and the “Hypertension Grade 3, % of patients” value [2, 4] was 13%. For the same molecule, the “Lethargy (all grades), % of patients” value [2, 4] was 38%, the “Lethargy (all grades), n patients” value [2, 4] was 9 and the “Nausea (all grades), n patients” value [2, 4] was 14. The “Proteinuria (all grades), n patients” value [2, 4] was 7, the “Proteinuria Grade 1, % of patients” value [2, 4] was 0% and the “Proteinuria Grade 1, n patients” value [2, 4] was 0. For the same molecule, the “Proteinuria Grade 2, % of patients” value [2, 4] was 21%, the “Proteinuria Grade 2, n patients” value [2, 4] was 5 and the “Proteinuria Grade 3, % of patients” value [2, 4] was 8%. For the same molecule, the “Stomatitis (all grades), n patients” value [2, 4] was 15, the “Vomiting (all grades), n patients” value [2, 4] was 8 and the “Abdominal pain (all grades), % of patients” value ([2]; treatment-related, 32 mg (n=7)) was 0%. The “Abdominal pain (all grades), n patients” value ([2]; treatment-related, 32 mg (n=7)) was 0, the “Anorexia (all grades), n patients” value ([2]; treatment-related, 32 mg (n=7)) was 2 and the “Constipation (all grades), % of patients” value ([2]; treatment-related, 32 mg (n=7)) was 14%. For the same molecule, the “Constipation (all grades), n patients” value ([2]; treatment-related, 32 mg (n=7)) was 1, the “Diarrhoea (all grades), n patients” value ([2]; treatment-related, 32 mg (n=7)) was 4 and the “Dry skin (all grades), % of patients” value ([2]; treatment-related, 32 mg (n=7)) was 14%. For the same molecule, the “Dry skin (all grades), n patients” value ([2]; treatment-related, 32 mg (n=7)) was 1, the “Dysphonia (all grades), n patients” value ([2]; treatment-related, 32 mg (n=7)) was 3 and the “Fatigue (all grades), % of patients” value ([2]; treatment-related, 32 mg (n=7)) was 14%. The “Fatigue (all grades), n patients” value ([2]; treatment-related, 32 mg (n=7)) was 1, the “Headache (all grades), n patients” value ([2]; treatment-related, 32 mg (n=7)) was 2 and the “Hypertension (all grades), n patients” value ([2]; treatment-related, 32 mg (n=7)) was 4. For the same molecule, the “Hypertension Grade 1, n patients” value ([2]; treatment-related, 32 mg (n=7)) was 2, the “Hypertension Grade 2, % of patients” value ([2]; treatment-related, 32 mg (n=7)) was 0% and the “Hypertension Grade 2, n patients” value ([2]; treatment-related, 32 mg (n=7)) was 0. For the same molecule, the “Hypertension Grade 3, n patients” value ([2]; treatment-related, 32 mg (n=7)) was 2, the “Lethargy (all grades), n patients” value ([2]; treatment-related, 32 mg (n=7)) was 2 and the “Nausea (all grades), n patients” value ([2]; treatment-related, 32 mg (n=7)) was 3. For the same molecule, the “Proteinuria (all grades), n patients” value ([2]; treatment-related, 32 mg (n=7)) was 3, the “Proteinuria Grade 1, % of patients” value ([2]; treatment-related, 32 mg (n=7)) was 0% and the “Proteinuria Grade 1, n patients” value ([2]; treatment-related, 32 mg (n=7)) was 0. The “Proteinuria Grade 2, % of patients” value ([2]; treatment-related, 32 mg (n=7)) was 14%, the “Proteinuria Grade 2, n patients” value ([2]; treatment-related, 32 mg (n=7)) was 1 and the “Proteinuria Grade 3, n patients” value ([2]; treatment-related, 32 mg (n=7)) was 2. For the same molecule, the “Stomatitis (all grades), n patients” value ([2]; treatment-related, 32 mg (n=7)) was 4, the “Vomiting (all grades), % of patients” value ([2]; treatment-related, 32 mg (n=7)) was 14% and the “Vomiting (all grades), n patients” value ([2]; treatment-related, 32 mg (n=7)) was 1. For the same molecule, the “Abdominal pain (all grades), % of patients” value [2, 5] was 0%, the “Abdominal pain (all grades), n patients” value [2, 5] was 0 and the “Anorexia (all grades), % of patients” value [2, 5] was 10%. The “Anorexia (all grades), n patients” value [2, 5] was 2, the “Constipation (all grades), % of patients” value [2, 5] was 10% and the “Constipation (all grades), n patients” value [2, 5] was 2. The “Diarrhoea (all grades), n patients” value [2, 5] was 4, the “Dry skin (all grades), % of patients” value [2, 5] was 5% and the “Dry skin (all grades), n patients” value [2, 5] was 1. The “Dysphonia (all grades), % of patients” value [2, 5] was 0%, the “Dysphonia (all grades), n patients” value [2, 5] was 0 and the “Fatigue (all grades), % of patients” value [2, 5] was 10%. The “Fatigue (all grades), n patients” value [2, 5] was 2, the “Headache (all grades), % of patients” value [2, 5] was 0% and the “Headache (all grades), n patients” value [2, 5] was 0. For the same molecule, the “Hypertension (all grades), % of patients” value [2, 5] was 10%, the “Hypertension (all grades), n patients” value [2, 5] was 2 and the “Hypertension Grade 1, % of patients” value [2, 5] was 5%. The “Hypertension Grade 1, n patients” value [2, 5] was 1, the “Hypertension Grade 2, % of patients” value [2, 5] was 0% and the “Hypertension Grade 2, n patients” value [2, 5] was 0. For the same molecule, the “Hypertension Grade 3, % of patients” value [2, 5] was 5%, the “Hypertension Grade 3, n patients” value [2, 5] was 1 and the “Lethargy (all grades), % of patients” value [2, 5] was 14%. For the same molecule, the “Lethargy (all grades), n patients” value [2, 5] was 3, the “Nausea (all grades), % of patients” value [2, 5] was 38% and the “Nausea (all grades), n patients” value [2, 5] was 8. For the same molecule, the “Proteinuria (all grades), % of patients” value [2, 5] was 14%, the “Proteinuria (all grades), n patients” value [2, 5] was 3 and the “Proteinuria Grade 1, % of patients” value [2, 5] was 0%. The “Proteinuria Grade 1, n patients” value [2, 5] was 0, the “Proteinuria Grade 2, % of patients” value [2, 5] was 14% and the “Proteinuria Grade 2, n patients” value [2, 5] was 3. The “Proteinuria Grade 3, % of patients” value [2, 5] was 0%.
